Test results from paper PMC2574997 (Journal of medicinal chemistry, 2008).
Like-named read-outs stand apart in the source and are kept apart here.

Assays:
PKCα = PKCα (Mus musculus, UniProt P20444); assay: Competition with [3H]PDBU binding to PKCα; conditions: for Ratio Ki crude/Ki pure: relative to unresolved library E/Z mixture
Method in brief: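 Partially purified mouse PKCα; test compound in DMSO competed with [3H]PDBU. Pure compounds ran 6–7 ligand concentrations; ID50 from sigmoidal fit; Ki = ID50/(1+L/Kd). Crude library mixtures (unresolved E/Z) were tested at a single 1 μM, with Ki calculated from that concentration. The ratio compares crude with pure Ki. Triplicates per concentration; ≥3 independent experiments; mean ± SEM.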

α-secretase = assay: α-Secretase activation, secreted sAPPα by immunoblot densitometry in W4 cells; format: cell-based, rat; conditions: crude sample or control, 1 μM
JB6 cells = assay: Anchorage independent transformation in soft agar; format: cell-based, Balb/C; conditions: DAG-lactone 100 ng/mL, 14 days, normalized to TPA 10 ng/mL; L2-C11: both E- and Z-isomers
Method in brief: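 JB6 cells (10^4) suspended in 0.33% top agar containing DMSO, TPA (10 ng/mL) or test compound (100 ng/mL), layered over 0.5% bottom agar also containing compound. Anchorage-independent colonies counted after 14 days by automated image analysis; colonies >8 cells scored as transformed. Four independent plates seeded. Mean colony number reported relative to TPA as 100%.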

AP-1 = AP-1 luciferase assay; format: cell-based, Balb/C; conditions: pure DAG-lactone 100 ng/mL, 18 h, normalized to TPA 10 ng/mL; L2-C11: both E- and Z-isomers
LNCaP cells = assay: Apoptosis and radiosensitization in LNCaP cells; format: cell-based, human; conditions: 10 and 20 μM, 16 h pretreatment, 24 h post radiation (20 Gy)
Method in brief: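 LNCaP human prostate cancer cells were grown at 37°C, 5% CO2 in RPMI-1640 with 10% FCS, 2 mM L-glutamine, antibiotics and 10 mM HEPES (pH 7.2). FCS was replaced by 0.2% human albumin 24 h before the experiment. Cells were pretreated 16 h with test compound (10 or 20 μM), then irradiated (20 Gy). They were fixed 24 h later and stained with bis-benzimide. Cells with ≥3 apoptotic bodies were scored apoptotic by fluorescence microscopy. Mean of two experiments ± standard deviation.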

MCF-10A cells = assay: Cellular motility assay; format: cell-based, human; conditions: pure compounds, dose response, total area, 20 h
[1] = system: GFP-tagged PKCα, β, δ and ε; assay: Translocation of GFP-tagged PKC isoforms in CHO cells; format: cell-based, Chinese hamster; conditions: living CHO cells, 300 nM, confocal microscopy
Method in brief: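 PKC isoforms were subcloned into a modified pEGFP-N1 plasmid to give GFP-tagged proteins, which were over-expressed in CHO cells. Localization was followed in real time by confocal microscopy before and after ligand treatment, with membrane translocation from cytosol taken as activation.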

[2] = Library 1, pure sample = Z-isomer
[3] = Library 1, pure sample = E-isomer
[4] = Library 2, pure sample = E-isomer

Row | Ratio Ki crude/Ki pure (PKCα; [3]) | Ratio Ki crude/Ki pure (PKCα; [4]) | Compound | further results
1 | 7.4 |  | CCCCC(CC)C(=O)OCC1(CO)C/C(=C\c2ccc(N(C)C)cc2)C(=O)O1 (centres unmarked) [L1-E2, (E)-(4-{[4-(Dimethylamino)phenyl]methylene}-2-(hydroxymethyl)-5-oxo-2-2,3-dihydrofuryl)methyl 2-ethylhexanoate] | 
2 | 10.6 |  | CN(C)c1ccc(/C=C2\CC(CO)(COC(=O)c3ccc(N(C)C)cc3)OC2=O)cc1 (centres unmarked) [L1-E5, (E)-(4-{[4-(Dimethylamino)phenyl]methylene}-2-(hydroxymethyl)-5-oxo-2-2,3-dihydrofuryl)methyl 4-(dimethylamino)benzoate] | 
3 | 8.7 |  | COc1ccc(C(=O)OCC2(CO)C/C(=C\c3ccc(N(C)C)cc3)C(=O)O2)cc1 (centres unmarked) [L1-E6, (E)-(4-{[4-(Dimethylamino)phenyl]methylene}-2-(hydroxymethyl)-5-oxo-2-2,3-dihydrofuryl)methyl 4-methoxybenzoate] | α-secretase activity (sAPPα) relative to untreated cells (100%) (α-secretase): 177%
4 | 32.0 |  | COc1ccc(/C=C2\CC(CO)(COC(=O)c3c(C)cc(C)cc3C)OC2=O)cc1 (centres unmarked) [L1-F11, (E)-{2-(Hydroxymethyl)-4-[(4-methoxyphenyl)methylene]-5-oxo-2-2,3-dihydrofuryl}methyl 2,4,6-trimethylbenzoate] | 
5 |  | 3.0 | CCCC(CCC)C(=O)OCC1(CO)C/C(=C\c2ccc(F)cc2)C(=O)O1 (centres unmarked) [L2-B7, (E)-{4-[(4-Fluorophenyl)methylene]-2-(hydroxymethyl)-5-oxo-2-2,3-dihydrofuryl}methyl 2-propylpentanoate] | transforming activity (anchorage independent colonies) (JB6 cells): minimal transforming properties; AP-1 activation (AP-1 dependent luciferase activity) (AP-1): very strong AP-1 transcription factor activation; induction of apoptosis (LNCaP cells): induction of apoptosis
6 |  | 3.8 | CCCC(CCC)C(=O)OCC1(CO)C/C(=C\c2ccc(F)c(Cl)c2)C(=O)O1 (centres unmarked) [L2-B10, (E)-{4-[(3-Chloro-4-fluorophenyl)methylene]-2-(hydroxymethyl)-5-oxo-2-2,3-dihydrofuryl}methyl 2-propylpentanoate] | 
7 |  | 3.0 | CCCC(CCC)C(=O)OCC1(CO)C/C(=C\c2ccc(F)c(Br)c2)C(=O)O1 (centres unmarked) [L2-B12, (E)-{4-[(3-Bromo-4-fluorophenyl)methylene]-2-(hydroxymethyl)-5-oxo-2-2,3-dihydrofuryl}methyl 2-propylpentanoate] | induction of cell motility (MCF-10A cells): very weak effect on cell motility; Ki (PKCα): ~2 nM
8 |  | 4.3 | CCCCC(CC)C(=O)OCC1(CO)C/C(=C\c2ccc(Cl)cc2)C(=O)O1 (centres unmarked) [L2-C8, (E)-{4-[(4-Chlorophenyl)methylene]-2-(hydroxymethyl)-5-oxo-2-2,3-dihydrofuryl}methyl 2-ethylhexanoate] | transforming activity (anchorage independent colonies) (JB6 cells): significant transforming activity; AP-1 activation (AP-1 dependent luciferase activity) (AP-1): able to induce AP-1 activation

The next lines start with the compound.

Row | Compound | Ratio Ki crude/Ki pure (PKCα; [3]) | Ratio Ki crude/Ki pure (PKCα; [4]) | further results
9 | CCCCCC/C=C1/CC(CO)(COC(=O)c2c(C(C)C)cc(C(C)C)cc2C(C)C)OC1=O (centres unmarked) [L1-A12, (Z)-[4-Heptylidene-2-(hydroxymethyl)-5-oxo-2-2,3-dihydrofuryl]methyl 2,4,6-tris(methylethyl)benzoate] |  |  | Ratio Ki crude/Ki pure (PKCα; [2]): 50.4
10 | CCCCC(/C=C1/CC(CO)(COC(=O)c2ccc(N(C)C)cc2)OC1=O)CC (centres unmarked) [L1-B5, (Z)-[4-(2-Ethylhexylidene)-2-(hydroxymethyl)-5-oxo-2-2,3-dihydrofuryl]methyl 4-(dimethylamino)benzoate] |  |  | Ratio Ki crude/Ki pure (PKCα; [2]): 3.4
11 | CCCCC(/C=C1/CC(CO)(COC(=O)c2ccc([N+](=O)[O-])cc2)OC1=O)CC (centres unmarked) [L1-B8, (Z)-[4-(2-Ethylhexylidene)-2-(hydroxymethyl)-5-oxo-2-2,3-dihydrofuryl]methyl 4-nitrobenzoate] |  |  | Ratio Ki crude/Ki pure (PKCα; [2]): 1.4
12 | CN(C)c1ccc(/C=C2\CC(CO)(COC(=O)c3ccc([N+](=O)[O-])cc3)OC2=O)cc1 (centres unmarked) [L1-E8, (E)-(4-{[4-(Dimethylamino)phenyl]methylene}-2-(hydroxymethyl)-5-oxo-2-2,3-dihydrofuryl)methyl 4-nitrobenzoate] | 5.8 |  | 
13 | COc1ccc(/C=C2\CC(CO)(COC(=O)c3ccc(N(C)C)cc3)OC2=O)cc1 (centres unmarked) [L1-F5, (E)-{2-(Hydroxymethyl)-4-[(4-methoxyphenyl)methylene]-5-oxo-1-2,3-dihydrofuryl}methyl 4-(dimethylamino)benzoate] | 7.5 |  | 
14 | COc1ccc(/C=C2\CC(CO)(COC(=O)c3ccc(OC)cc3)OC2=O)cc1 (centres unmarked) [L1-F6, (E)-{2-(Hydroxymethyl)-4-[(4-methoxyphenyl)methylene]-5-oxo-1-2,3-dihydrofuryl}methyl 4-methoxybenzoate] | 2.6 |  | 
15 | COc1ccc(/C=C2\CC(CO)(COC(=O)c3c(C(C)C)cc(C(C)C)cc3C(C)C)OC2=O)cc1 (centres unmarked) [L1-F12, (E)-{2-(Hydroxymethyl)-4-[(4-methoxyphenyl)methylene]-5-oxo-2-2,3-dihydrofuryl}methyl 2,4,6-tris(methylethyl)benzoate] | 24.6 |  | 
16 | COc1ccc(C(=O)OCC2(CO)C/C(=C\c3ccc([N+](=O)[O-])cc3)C(=O)O2)cc1 (centres unmarked) [L1-H6, (E)-{2-(Hydroxymethyl)-4-[(4-nitrophenyl)methylene]-5-oxo-2-2,3-dihydrofuryl}methyl 4-methoxybenzoate] | 2.7 |  | 
17 | O=C1OC(CO)(COC(=O)c2ccc([N+](=O)[O-])cc2)C/C1=C\c1ccc([N+](=O)[O-])cc1 (centres unmarked) [L1-H8, (E)-{2-(Hydroxymethyl)-4-[(4-nitrophenyl)methylene]-5-oxo-2-2,3-dihydrofuryl}methyl 4-nitrobenzoate] | 5.2 |  | 
18 | CC(C)C(=O)OCC1(CO)C/C(=C/c2ccccc2C(F)(F)F)C(=O)O1 (centres unmarked) [L2-A1, (Z)-(2-(Hydroxymethyl)-5-oxo-4-{[2-(trifluoromethyl)phenyl]-methylene}-2-2,3-dihydrofuryl)methyl 2-methylpropanoate] |  |  | Ratio Ki crude/Ki pure (PKCα; Library 2, pure sample = Z-isomer): 0.51
19 | CCCC(CCC)C(=O)OCC1(CO)C/C(=C\c2ccc(C(F)(F)F)cc2)C(=O)O1 (centres unmarked) [L2-B4, (E)-(2-(Hydroxymethyl)-5-oxo-4-{[4-(trifluoromethyl)phenyl]methylene}-2-2,3-dihydrofuryl)methyl 2-propylpentanoate] |  | 5.6 | transforming activity (anchorage independent colonies) (JB6 cells): minimal transforming properties; AP-1 activation (AP-1 dependent luciferase activity) (AP-1): very strong AP-1 transcription factor activation; induction of apoptosis (LNCaP cells): induction of apoptosis
20 | CCCCC(CC)C(=O)OCC1(CO)C/C(=C\c2ccc(F)c(Br)c2)C(=O)O1 (centres unmarked) [L2-C12, (E)-{4-[(3-Bromo-4-fluorophenyl)methylene]-2-(hydroxymethyl)-5-oxo-2-2,3-dihydrofuryl}methyl 2-ethylhexanoate] |  | 2.9 | translocation of PKC isozymes α, β, δ and ε [1]: translocated very quickly; induction of cell motility (MCF-10A cells): induced cell motility
21 | CCC(C(=O)OCC1(CO)C/C(=C\c2ccc(-c3ccc(C(F)(F)F)cc3)cc2)C(=O)O1)c1ccccc1 (centres unmarked) [L2-D6, (E)-[2-(Hydroxymethyl)-5-oxo-4-({4-[4-(trifluoromethyl)phenyl]phenyl}methylene)-2-2,3-dihydrofuryl]methyl 2-phenylbutanoate] |  | 5.8 | induction of cell motility (MCF-10A cells): mimics L2-C12 in terms of inducing cell motility
22 | CC(C)(C)C(=O)OCC1(CO)C/C(=C\c2ccc(F)c(Cl)c2)C(=O)O1 (centres unmarked) [L2-F10, (E)-{4-[(3-Chloro-4-fluorophenyl)methylene]-2-(hydroxymethyl)-5-oxo-2-2,3-dihydrofuryl}methyl 2,2-dimethylpropanoate] |  | 1.8 | 
23 | (E)-{4-[(3-Chloro-4-fluorophenyl)methylene]-2-(hydroxymethyl)-5-oxo-2-2,3-dihydrofuryl}methyl 2-propylpentanoate [L2-B11] |  | 6.3 | Ki (PKCα; read-out: Pure Sample Ki, Library 2 pure compound, E-isomer): 3.38 ± 0.15 nM
